In ChEMBL document CHEMBL1132696, “Design of antineoplastic agents based on the "2-phenylnaphthalene-type" structural pattern. 4. Synthesis and biological activity of 2-chloro-3-(substituted phenoxy)-1, 4-naphthoquinones and related 5,8-dihydroxy-1,4-naphthoquinones” (J Med Chem, 1999):

Assays:
NCI = assay: Complete inhibition of cell growth of 60-human tumor cell line detected by National Cancer Institute.; format: functional, cell-based; conditions: read-out: Log IC50 (converted)
Summary of the method: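 National Cancer Institute preclinical 60 human tumour cell line drug discovery screen. Read-out is the log IC₅₀ (M) at which complete inhibition of cell growth is detected in at least one cell line. Scored qualitatively: +++ at -7.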

SCLC = assay: Cytotoxicity in SCLC (human lung carcinoma) cell line.; format: functional, cell-based
[1] = molecular target: DNA topoisomerase II (Homo sapiens) (UniProt P11388+Q02880); assay: Relative activity to induce mammalian DNA topoisomerase II-mediated DNA cleavage; format: functional
HL-60 = assay: Cytotoxicity in HL-60 (human leukemia) cell line.; format: functional, cell-based

| SMILES | concentration for complete growth inhibition (NCI) [nM] | IC50 (SCLC) [µM] | Activity [1] | IC50 (HL-60) [µM] |
| --- | --- | --- | --- | --- |
| COc1cc(OC)c2c3c(oc2c1)C(=O)c1c(OC)ccc(OC)c1C3=O | 10000 | > 10 | 2 | 128 |
| O=C1C=CC(=O)c2c(O)c(Oc3ccccc3)c(Cl)c(O)c21 | 100 | 0.25 | 4000 | 0.22 |
| COc1cc(OC)cc(OC2=C(Cl)C(=O)c3c(OC(C)=O)ccc(OC(C)=O)c3C2=O)c1 | 1000 | 1.1 | 50 | 0.5 |
| COc1cc(OC)cc(OC2=C(Cl)C(=O)c3c(O)ccc(O)c3C2=O)c1 | 1000 | 0.75 | 50 | 0.07 |
| O=C1C=CC(=O)c2c(O)c(Oc3ccccc3)c(Oc3ccccc3)c(O)c21 | 100 | 0.1 | 500 | 0.13 |
| O=C1C=CC(=O)c2c(O)c(Cl)c(Cl)c(O)c21 | – | 0.3 | – | 0.049 |
| COc1cccc(OC2=C(Cl)C(=O)c3c(OC(C)=O)ccc(OC(C)=O)c3C2=O)c1 | 1000 | 5 | 200 | 0.2 |
| COc1c(Cl)c(Cl)c(OC)c2c1C(=O)C=CC2=O | – | 0.75 | 10 | 1 |
| O=C1c2oc3cc(O)cc(O)c3c2C(=O)c2c(O)ccc(O)c21 | 100 | 1.5 | 2000 | 0.39 |
| O=C1C(Cl)=C(Oc2cc(O)cc(O)c2)C(=O)c2c(O)ccc(O)c21 | 1000 | 0.5 | 200 | 0.25 |
| O=C1c2ccccc2C(=O)c2c1oc1cc(O)cc(O)c21 | 1000 | 1.03 | > 100000 | – |
| COc1cccc(OC2=C(Oc3cccc(OC)c3)C(=O)c3c(OC)ccc(OC)c3C2=O)c1 | 100 | 1 | 0 | 0.16 |
| COc1cccc(OC2=C(Cl)C(=O)c3c(OC)ccc(OC)c3C2=O)c1 | 1000 | 2 | 20 | 0.44 |
| COc1ccc(OC)c2c1C(=O)C(Cl)=C(Oc1cccc(O)c1)C2=O | 1000 | 0.3 | 10 | 0.067 |
| COc1ccc(OC)c2c1C(=O)C(Cl)=C(Cl)C2=O | – | 1 | 200 | 0.22 |
| COc1cc(OC)cc(OC2=C(Cl)C(=O)c3c(OC)ccc(OC)c3C2=O)c1 | 1000 | 2 | 100 | 0.12 |
| COc1ccc2c3c(oc2c1)C(=O)c1c(OC)ccc(OC)c1C3=O | – | 1 | 2 | 14.5 |
| Cc1ccc[n+](C2=C([O-])C(=O)c3c(O)ccc(O)c3C2=O)c1 | – | > 10 | 0.5 | 30 |
| O=C1C(Cl)=C(Oc2cccc(O)c2)C(=O)c2c(O)ccc(O)c21 | 1000 | 0.45 | 100 | 0.16 |
| COc1cccc(OC2=C(Cl)C(=O)c3c(O)ccc(O)c3C2=O)c1 | 1000 | 0.5 | 800 | 0.2 |
